Compound activity (PubChem)
Myeloid diff MLP – promotes myeloid progenitor differentiation. ER-HoxA9 myeloid progenitors, lysozyme-GFP differentiation, flow cytometry. calls only at 10 µM. 1% of 360,000 active. AID 624256;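 active = normalized GFP-positive differentiation at or above the plate's own cutoff, the solvent-only control mean plus 3 SD; inconclusive = no clear call, values can overlap the other calls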;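 note: cells exposed to compound for four days before flow analysis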
Xi reactivation – activators of X-chromosome reactivation in mouse fibroblasts. XiGFP mouse fibroblasts, % GFP-positive cells imaging, 3 d; cells co-treated with 5-aza-dC sensitizer; scaled so ellipticine positive control = 100%. activation, % at 7.58 µM. 0.055% of 360,000 active. AID 743238;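 active = mean normalized replicate activation at least 10% and every replicate at or above 10%; inconclusive = only one of the two criteria met; inactive = mean below 10% and not all replicates reach 10%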;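 note: 0% = median of on-plate neutral control wells and 100% = ellipticine 6 µM median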
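Material: XiGFP fibroblasts, SV40-immortalized; Buffer or medium: DMEM containing 5-aza-dC; Compound dosing: single point; Times: 3 days compound exposure.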
ABCB6 inh 2 – human ABCB6 transporter inhibition; fluorescence ratio to DMSO, % at 10 µM; K562-ABCB6 porphyrin accumulation, flow cytometry, 1 h; hits give low values; 0.19% of 360,000 active; AID 602162; Q9NP58;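 active = fluorescence ratio to DMSO below 75%, the collection mean minus 3 SD; inconclusive = too few cells collected in the well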;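 note: signal is porphyrin accumulated inside mitochondria; 100% equals median channel fluorescence of DMSO control wells; lower ratio means ABCB6 inhibition with less porphyrin fluorescence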
Target sequence (Q9NP58 whole entry, looked up): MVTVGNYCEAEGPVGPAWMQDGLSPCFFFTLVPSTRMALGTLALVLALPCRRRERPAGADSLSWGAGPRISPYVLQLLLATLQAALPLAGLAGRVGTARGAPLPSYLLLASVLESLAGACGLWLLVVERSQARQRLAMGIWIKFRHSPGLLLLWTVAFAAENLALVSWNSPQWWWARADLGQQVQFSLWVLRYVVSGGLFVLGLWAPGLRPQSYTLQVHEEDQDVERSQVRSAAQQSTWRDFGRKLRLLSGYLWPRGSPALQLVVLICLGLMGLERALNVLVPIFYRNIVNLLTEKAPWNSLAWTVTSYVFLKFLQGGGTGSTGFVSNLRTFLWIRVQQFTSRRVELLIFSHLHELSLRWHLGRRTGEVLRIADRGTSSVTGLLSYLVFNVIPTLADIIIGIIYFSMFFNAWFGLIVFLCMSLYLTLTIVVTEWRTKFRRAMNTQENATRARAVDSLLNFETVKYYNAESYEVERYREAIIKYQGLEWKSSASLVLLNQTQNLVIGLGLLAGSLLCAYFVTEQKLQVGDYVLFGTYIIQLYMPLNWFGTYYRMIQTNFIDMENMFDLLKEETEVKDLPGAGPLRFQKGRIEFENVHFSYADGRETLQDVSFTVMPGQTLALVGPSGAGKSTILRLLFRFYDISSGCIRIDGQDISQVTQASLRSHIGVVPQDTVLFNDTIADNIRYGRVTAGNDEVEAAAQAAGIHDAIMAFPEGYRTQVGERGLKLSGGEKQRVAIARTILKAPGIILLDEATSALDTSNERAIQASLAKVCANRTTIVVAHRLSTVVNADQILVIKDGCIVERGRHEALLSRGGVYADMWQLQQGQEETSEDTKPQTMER
Myeloid diff CP1 – myeloid differentiation induction; shares compounds with Myeloid diff MLP; ER-HoxA9 myeloid progenitors, GFP/Mac1 double-positive flow; calls only; 2% of 2,300 active; AID 651706;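 active = share of green or green-and-red cells above 9 and 9% in run 1 or 4 and 3% in run 2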
GFP autofluor – counter-screen for myeloid differentiation promoters: compound fluorescence; shares compounds with Myeloid diff MLP; ER-HoxA9 myeloid progenitors, no estrogen, GFP autofluorescence flow cytometry; vehicle wells 0%, positive control 100%; fluorescence response, % (concentration not given with the values); 7.4% of 2,300 active;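 active = over 5% cells positive for green fluorescent reporter, or over 2% positive for both it and APC stain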;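 note: range taken on the double positive population between DMSO and positive control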
* = called active by the depositor; i = inactive; ? = inconclusive; nt = no result given; + = active, no number. The entries come from a sample that favours hits as a whole.

SMILES	Myeloid diff MLP	Xi reactivation	ABCB6 inh 2	Myeloid diff CP1	GFP autofluor
O=[N+]([O-])c1ccccc1-c1ccc(C(=S)N2CCCCC2)o1	i	0	101	nt	nt
COc1ccc(C(=O)C2CCCN(Cc3ccc4nonc4c3)C2)cc1F (stereo not given)	i	1	91	nt	nt
COc1cc2[nH]c(=S)nc(NCC3CCCO3)c2cc1OC (stereo not given)	i	nt	93	nt	nt
COc1ccc(OC)c(S(=O)(=O)NCc2cccnc2)c1	i	nt	102	nt	nt
COc1ccc(C2=NN(C(N)=S)C(c3ccco3)C2)cc1 (stereo not given)	+	0	126	i	0
COC(=O)CSc1nnc(CNc2ccc(OC)cc2)n1C	+	nt	98	i	0
CO[C@@H]1CN(C)C(=O)c2cc(NS(=O)(=O)c3ccccc3F)ccc2OC[C@H](C)NC[C@@H]1C	nt	0	nt	nt	nt
C[C@H]1CN([C@@H](C)CO)C(=O)c2cccc(NC(=O)CCCCCC(=O)Nc3ccccc3N)c2O[C@@H]1CN(C)S(=O)(=O)c1ccc(F)cc1	nt	0	nt	nt	nt
O=c1[nH]c(=S)n2c(c1-c1ccccc1)OC(CBr)C2 (stereo not given)	+	0	106	i	4
CO[C@@H]1CN(C)C(=O)c2cc(NC(=O)c3cnccn3)ccc2OC[C@H](C)N(C(=O)C2CC2)C[C@@H]1C	nt	0	nt	nt	nt
Cc1ccc(S(=O)(=O)NCC[C@H]2CC[C@@H](NC(=O)c3cccc(F)c3)[C@H](CO)O2)cc1	nt	0	nt	nt	nt
CN1/C(=C\C(=O)c2ccco2)C(C)(C)c2ccccc21	?	nt	i	nt	nt
COc1ccc(S(=O)(=O)N(C)C[C@@H]2Oc3ccc(NC(=O)Cc4ccccc4)cc3C(=O)N([C@H](C)CO)C[C@H]2C)cc1	nt	-1	nt	nt	nt
Cc1cc(C)cc(N(C(=O)CNC(=O)c2cccs2)C(C(=O)NC2CCCC2)c2cccnc2)c1 (stereo not given)	i	nt	98	nt	nt
CO[C@@H]1CN(C)C(=O)c2ccc(NS(=O)(=O)c3ccccc3)cc2OC[C@@H](C)N(C(=O)NC(C)C)C[C@H]1C	nt	0	nt	nt	nt
C=CCN1C(=O)C(Cc2ccc(C)cc2)S/C1=N/N=C/c1ccco1 (stereo not given)	nt	nt	102	i	1
COc1ccc(CN(C)C[C@H]2OCCCC[C@@H](C)Oc3ccc(NC(=O)NC4CCCCC4)cc3C(=O)N([C@@H](C)CO)C[C@H]2C)cc1	nt	0	nt	nt	nt
Cc1ccc(C2=NN(S(C)(=O)=O)C(c3cccs3)C2)cc1 (stereo not given)	i	nt	95	i	0
CCN(CC)c1ccc2cc(S(=O)(=O)c3ccc(Cl)cc3)c(=O)oc2c1	i	0	102	i	1
CC(C)NC(=O)Nc1ccc2c(c1)C(=O)N([C@@H](C)CO)C[C@@H](C)[C@H](CN(C)C(=O)NC(C)C)OCCCC[C@H](C)O2	nt	0	nt	nt	nt
CCCCc1c(-c2cccc(OC)c2)ncn1CCc1ccccc1OC	+	0	93	i	0
O=C(c1ccco1)N1CCCC(c2nc3c(nnn3Cc3ccccc3)c(=O)[nH]2)C1 (stereo not given)	i	0	99	nt	nt
CO[C@H]1CN(C)C(=O)c2cc(NC(=O)C3CC3)ccc2OC[C@@H](C)N(C(=O)CN(C)C)C[C@H]1C	nt	0	nt	nt	nt
CCc1ccc(C2C(C#N)=C(N)SC(N)=C2C#N)cc1	i	nt	113	nt	nt
O=[N+]([O-])c1ccc(Sc2nnnn2-c2ccccc2)c(Cl)c1	+	nt	99	i	0
SMILES	Myeloid diff MLP	Xi reactivation	ABCB6 inh 2	Myeloid diff CP1	GFP autofluor
Cc1ccc(S(=O)(=O)C=CS(=O)(=O)c2ccc(C)cc2)cc1	i	0	101	nt	nt
CCCC(=O)Nc1ccc2c(c1)C(=O)N(C)[C@H]1CC[C@@H](CC(=O)Nc3ccccc3)O[C@H]1CO2	nt	0	nt	nt	nt
CCC(=O)N1CC2(CCN(S(C)(=O)=O)CC2)c2c(n(C)c3cc(OC)ccc23)[C@@H]1CO	nt	0	nt	nt	nt
CCCN1C[C@H](C)[C@@H](OC)CN(C)C(=O)c2ccc(NS(=O)(=O)c3ccccc3)cc2OC[C@H]1C	nt	1	nt	nt	nt
COc1ccc(-n2c(SC(C)C(=O)Nc3ncc(Cl)cc3Cl)nc3ccccc32)cc1 (stereo not given)	+	0	83	i	0
CC1CCCCC1NC(=O)CSc1nc2ccccc2c(=O)n1Cc1ccco1 (stereo not given)	+	nt	108	i	0
O=C(Nc1ncc(S(=O)(=O)c2ccc([N+](=O)[O-])cc2)s1)c1ccccc1F	+	0	97	i	1
O=C1NN(c2ccccc2)C(=O)C1=Cc1ccccc1O	i	0	97	nt	nt
Cc1ccc(S(=O)(=O)Nc2ccc3c(c2)C(=O)N([C@@H](C)CO)C[C@@H](C)[C@@H](CN(C)Cc2ccc(C(=O)O)cc2)OCCCC[C@H](C)O3)cc1	nt	0	nt	nt	nt
CN(C)CC(=O)N1[C@@H]2c3ccc(-c4ccncc4)c(=O)n3C[C@H]1[C@H](CO)[C@H]2C(=O)NC1CCC1	nt	0	nt	nt	nt
O=C1N=C(N2CCN(Cc3ccccc3)CC2)S/C1=C/c1cccs1	+	0	100	i	0
CCS(=O)(=O)c1ccc2c(c1)N(S(C)(=O)=O)CC(C(=O)NCc1ccccc1OC)O2 (stereo not given)	i	nt	99	nt	nt
CC=Cc1ccc2n(c1=O)C[C@@H]1[C@@H](CO)[C@H](C(=O)NCC3CC3)N(Cc3ccccn3)[C@H]21 (mixture of isomers)	nt	0	nt	nt	nt
CC(=O)c1ccc(NC(=O)c2ccc3nc(-c4ccco4)c(-c4ccco4)nc3c2)cc1	i	nt	92	nt	nt
COc1ccc(C2=CSC3=NNC4(CCCCC4)NN23)cc1	i	0	106	nt	nt
CCOc1ccc(NC(=O)/C=C/c2ccc(OC)cc2)c([N+](=O)[O-])c1	i	0	93	i	0
CCCCNC(=O)CCC(=O)Nc1ccc2nc(N3CCC(C)CC3)cc(C)c2c1	i	0	101	i	1
C[C@@H]1CCCCO[C@@H](CN(C)C(=O)Nc2ccc(F)cc2)[C@H](C)CN([C@@H](C)CO)C(=O)c2cc(NC(=O)CCC(F)(F)F)ccc2O1	nt	0	nt	nt	nt
Cc1c(N/N=C(\C#N)C(=O)c2ccccc2)c(=O)n(-c2ccccc2)n1C	i	1	100	i	6.9*
Nc1nc2cc3c(cc2cc1C(=O)NCc1ccc(F)cc1)OCO3	+	nt	100	i	1
C[C@H]1CN([C@@H](C)CO)C(=O)c2cc(Br)cnc2O[C@H]1CN(C)C(=O)Nc1ccc(F)cc1	nt	0	nt	nt	nt
CCNC(=O)C[C@H]1CC[C@H]2[C@@H](COc3ccc(NC(=O)c4cc(C)on4)cc3C(=O)N2C)O1	nt	0	nt	nt	nt
Cc1ccc(C)c2[nH]c(=O)c(C(c3nnnn3C(C)(C)C)N3CC=C(c4ccc(F)cc4)CC3)cc12 (stereo not given)	+	0	96	i	1
CCN(CC)C(=O)C1=C(C)N(CCCN2CCCC2=O)C(=O)C(CC(=O)NCc2ccco2)C1 (stereo not given)	i	0	103	i	0
Cc1noc(C)c1S(=O)(=O)Nc1ccc2c(c1)C(=O)N([C@H](C)CO)C[C@H](C)[C@@H](CN(C)S(=O)(=O)c1c(C)noc1C)O2	nt	0	nt	nt	nt
Cc1ccc(C)c(C(=O)Cn2ncc(Cl)c(Cl)c2=O)c1	?	nt	100	nt	nt
O=C(c1ccncc1)N1CC(=O)N2[C@H](CO)[C@H](c3ccc(C#CCC4CCCC4)cc3)[C@@H]2C1	nt	0	nt	nt	nt
COc1ccc(CC(=O)NN2C(=O)c3ccccc3C2=O)cc1	+	0	100	i	0
